# Source: ChEMBL document CHEMBL1938334, “Quinoline tricyclic derivatives. Design, synthesis and evaluation of the antiviral activity of three new classes of RNA-dependent RNA polymerase inhibitors” (Bioorg Med Chem, 2011)
# Experiments:
# [1] = Cytotoxicity against human MT4 cells after 96 hrs by MTT assay; type: cell-based
# Method in brief: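 Exponentially growing MT-4 cells seeded at 1×10^5 cells/mL in RPMI-1640 with 10% FBS, penicillin and streptomycin. Incubated with serial compound dilutions at 37 °C, 5% CO2 for 96 h; viability by MTT. CC50 by linear regression relative to untreated controls; mean of three independent determinations.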
# [2] = system: Human immunodeficiency virus 1; assay: Antiviral activity against HIV1 3B infected in human MT4 cells assessed as inhibition of virus-induced cytopathogenicity after 4 days by MTT assay; type: functional, organism-based; details: Human immunodeficiency virus 1, 3B, MT4, 96 h
# Method in brief: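 MT-4 cells (1×10^4 per well) were infected with HIV-1 IIIB at 100 CCID50, m.o.i. 0.01, together with serial compound dilutions. Viability was read by MTT after 4 days at 37 °C. EC50 was taken by linear regression versus untreated controls. Mean of three determinations.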
# [3] = Cytotoxicity against MDBK cells after 48 to 96 hrs by MTT assay; type: cell-based, Bos taurus; details: cattle
# Method in brief: (§1)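 MDBK seeded at 6×10^5 and BHK at 1×10^6 cells/mL in MEM-Earle's with L-glutamine, 1 mM pyruvate, kanamycin, plus 10% horse serum (MDBK) or 10% FBS (BHK). Cells were grown at 37 °C, 5% CO2 with serial compound dilutions (DMSO stocks diluted in medium). Viability by MTT after 48–96 h. CC50 was taken by linear regression versus untreated controls; three independent determinations.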
# [4] = Antiviral activity against Bovine viral diarrhea virus 1-NADL infected in MDBK cells assessed as inhibition of virus-induced cytopathogenicity after 3 to 4 days by MTT assay; type: functional, cell-based; details: Bovine viral diarrhea virus isolates and strains
# Method in brief: (§2)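 Host cells were seeded in 96-well plates at 3×10^4 cells/well (MDBK) or 5×10^4 cells/well (BHK-21) and grown to confluent monolayers overnight. They were infected at m.o.i. 0.01 in maintenance MEM with 0.5% inactivated FBS. Serial compound dilutions were added after 1 h. Viability was read by MTT after 3–4 days at 37 °C. EC50 was taken by linear regression against untreated controls. Mean of three determinations.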
# [5] = Cytotoxicity against BHK21 cells after 48 to 96 hrs by MTT assay; type: cell-based, Mesocricetus auratus, BHK-21; details: hamster; method in brief: as §1
# Yellow fever virus = assay: Antiviral activity against Yellow fever virus 17D Stamaril Pasteur J07B01 infected in hamster BHK21 cells assessed as inhibition of virus-induced cytopathogenicity after 3 to 4 days by MTT assay; type: functional, cell-based; details: Stamaril Pasteur J07B01, BHK-21; method in brief: as §2
# [6] = Cytotoxicity against african green monkey Vero 76 cells after 48 to 96 hrs by crystal violet staining; type: cell-based; details: chlorocebus sabaeus
# Method in brief: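 Vero-76 cells were seeded at 4×10^5 cells/mL in D-MEM with L-glutamine, kanamycin and 10% FBS, then exposed to serial compound dilutions at 37 °C, 5% CO2 for 48–96 h. Viability was read by crystal violet staining. 50% cytotoxic concentration by linear regression relative to untreated controls; mean of three independent determinations.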
# Coxsackievirus B5 = assay: Antiviral activity against Human coxsackievirus B5 Ohio-1 infected in african green monkey Vero 76 cells assessed as reduction of virus-induced plaque formation after 3 days using crystal violet staining; type: functional, organism-based; details: Enterovirus B, Ohio-1, Vero, 72 h
# Poliovirus 1 = assay: Antiviral activity against Human poliovirus 1 strain Sabin Chat infected in african green monkey Vero 76 cells assessed as virus-induced reduction of plaque formation after 2 days using crystal violet staining; type: functional, cell-based; details: Enterovirus C, 48 h
# Human orthopneumovirus = assay: Antiviral activity against Human respiratory syncytial virus A2 infected in african green monkey Vero 76 cells assessed as reduction of virus-induced plaque formation after 5 days using crystal violet staining; type: functional, organism-based; details: 120 h
# [7] = system: Vesicular stomatitis Indiana virus; assay: Antiviral activity against clinical isolate Vesicular stomatitis Indiana virus infected in african green monkey Vero 76 cells assessed as reduction of virus-induced plaque formation after 2 days using crystal violet staining; type: functional, organism-based; details: 48 h
# [8] = Antiviral activity against Vaccinia virus Lister Elstree infected in african green monkey Vero 76 cells assessed as reduction of virus-induced plaque formation after 3 days using crystal violet staining; type: functional, cell-based; details: 72 h
# Human alphaherpesvirus 1 = assay: Antiviral activity against Human herpesvirus 1 strain KOS infected in african green monkey Vero 76 cells assessed as reduction of virus-induced plaque formation after 3 days using crystal violet staining; type: functional, organism-based; details: Human alphaherpesvirus 1, KOS, 72 h
# Reovirus sp. = assay: Antiviral activity against Reovirus type-1 3651 infected in hamster BHK21 cells assessed as inhibition of virus-induced cytopathogenicity after 3 to 4 days by MTT assay; type: functional, organism-based; details: Reovirus sp., 3651, BHK-21; method in brief: as §2
SMILES,CC50 at 96 h [1] [µM],EC50 [2] [µM],CC50 [3] [µM],EC50 [4] [µM],CC50 [5] [µM],EC50 (Yellow fever virus) [µM],CC50 [6] [µM],EC50 (Coxsackievirus B5) [µM],EC50 (Poliovirus 1) [µM],EC50 (Human orthopneumovirus) [µM],EC50 [7] [µM],EC50 [8] [µM],EC50 (Human alphaherpesvirus 1) [µM],EC50 (Reovirus sp.) [µM]
CC(=O)n1nnc2c(Cl)c3ncccc3cc21,46,> 46,30,> 30,72,> 72,> 100,> 100,> 100,> 100,> 100,> 100,> 100,–
O=[N+]([O-])c1ccc(-c2nc3cc4cccnc4cc3[nH]2)c2ccccc12,6,> 6,18,> 18,> 100,> 100,> 100,> 100,> 100,> 100,> 100,> 100,–,50
c1ccc(-c2nc3cc4cccnc4cc3[nH]2)cc1,28,> 28,80,10,40,> 40,> 100,19,37,> 100,> 100,> 100,> 100,13
Oc1ccnc2c(Cl)c3[nH]c(-c4ccccc4)nc3cc12,> 100,> 100,> 100,> 100,75,> 75,> 100,> 100,> 100,> 100,> 100,> 100,> 100,> 75
N#CCn1nnc2c(Cl)c3ncccc3cc21,62,> 62,> 100,23,> 100,> 100,> 100,> 100,> 100,> 100,> 100,> 100,51,> 100
Clc1c2ncccc2cc2nc[nH]c12,> 100,> 100,> 100,> 100,> 100,> 100,> 100,> 100,> 100,–,> 100,> 100,> 100,> 100
Oc1ccnc2c(Cl)c3[nH]nnc3cc12,> 100,> 100,> 100,> 100,> 100,> 100,> 100,> 100,> 100,> 100,> 100,> 100,> 100,≥ 100
Clc1c2ncccc2cc2nc(-c3ccccc3)[nH]c12,29,> 29,65,4,35,> 35,> 100,36,53,> 100,> 100,> 100,> 100,10
O=[N+]([O-])c1ccc(-c2nc3cc4cccnc4cc3[nH]2)cc1,> 100,> 100,90,20,> 100,> 100,95,35,> 95,> 95,> 95,> 95,–,67
Nc1nc2c(ncn2COCCO)c(=O)[nH]1 [ACYCLOVIR],–,–,–,–,–,–,> 100,–,–,–,–,–,–,–
O=c1cnn([C@@H]2O[C@H](CO)[C@@H](O)[C@H]2O)c(=O)[nH]1 [6-AZAURIDINE],–,–,–,–,–,–,≥ 12.5,–,–,1.2,–,–,–,–
O=C1Nc2ccc(Cl)cc2[C@@](C#CC2CC2)(C(F)(F)F)O1 [EFAVIRENZ],40,–,–,–,–,–,–,–,–,–,–,–,–,–
CCc1nc2cc3cccnc3c(Cl)c2[nH]c1=O,51,> 51,75,6.5,95,> 95,100,> 100,> 100,18,35,> 100,> 100,36
Clc1ccc(-c2nc3cc4cccnc4cc3[nH]2)cc1Cl,> 100,> 100,> 100,> 100,> 100,> 100,> 100,> 100,> 100,> 100,> 100,> 100,> 100,> 100
Clc1ccc(-c2nc3cc4cccnc4cc3[nH]2)cc1,100,> 100,> 100,18,> 100,> 100,> 100,43,> 100,> 100,> 100,> 100,> 100,> 100
c1cnc2cc3[nH]cnc3cc2c1,> 100,> 100,> 100,> 100,> 100,> 100,> 100,> 100,> 100,–,> 100,> 100,> 100,> 100
C#C[C@@]1(O)[C@H](O)[C@@H](CO)O[C@H]1n1ccc(N)nc1=O [2'-ETHYNYL-D-CYTIDINE],–,–,–,–,–,–,> 100,27,–,–,–,–,–,–
COc1c(C)c2c(c(O)c1C/C=C(\C)CCC(=O)O)C(=O)OC2 [MYCOPHENOLIC ACID],–,–,–,–,–,–,≥ 12.5,–,–,–,–,1.5,–,–
c1cnc2cc3nccnc3cc2c1,> 100,> 100,> 100,> 100,> 100,> 100,> 100,> 100,> 100,–,> 100,> 100,> 100,–
C[C@@]1(O)[C@H](O)[C@@H](CO)O[C@H]1n1ccc(N)nc1=O,–,–,–,–,> 100,–,–,–,–,–,–,–,–,16
[O-][n+]1n[nH]c2c(Cl)c3nccc(O)c3cc21,> 100,> 100,> 100,> 100,> 100,> 100,> 100,> 100,> 100,> 100,> 100,> 100,–,> 100
O=[N+]([O-])c1c2cccnc2c(Cl)c2[nH]n[n+]([O-])c12,> 100,> 100,> 100,> 100,> 100,> 100,> 100,> 100,> 100,> 100,> 100,> 100,–,–
[O-][n+]1n[nH]c2c(Cl)c3ncccc3cc21,> 100,> 100,> 100,> 100,> 100,> 100,> 100,86,> 100,> 100,> 100,> 100,> 100,–
C[C@@]1(O)[C@H](O)[C@@H](CO)O[C@H]1n1cnc2c(=O)[nH]c(N)nc21 [2'-B-METHYL-GUANOSINE],–,–,> 10,1.1,> 10,1.9,–,–,–,–,–,–,–,–
